ChEMBL document CHEMBL3632584, “Further Optimization and Evaluation of Bioavailable, Mixed-Efficacy μ-Opioid Receptor (MOR) Agonists/δ-Opioid Receptor (DOR) Antagonists: Balancing MOR and DOR Affinities” (J Med Chem, 2015)
pEC50, pKi: −log10 of the molar value. The source made the active and inactive calls.

Key:
[1] = biological target: T1, Kappa-type opioid receptor (Homo sapiens, UniProt P41145); assay: Agonist activity at human kappa-opioid receptor expressed in CHO cell membrane assessed as [35S]GTPgammaS binding for 1 hr by liquid scintillation counting analysis; format: functional, cell membranes; details: for EC50: cho; for pEC50: read-out: EC50
T1 sequence (P41145 whole entry): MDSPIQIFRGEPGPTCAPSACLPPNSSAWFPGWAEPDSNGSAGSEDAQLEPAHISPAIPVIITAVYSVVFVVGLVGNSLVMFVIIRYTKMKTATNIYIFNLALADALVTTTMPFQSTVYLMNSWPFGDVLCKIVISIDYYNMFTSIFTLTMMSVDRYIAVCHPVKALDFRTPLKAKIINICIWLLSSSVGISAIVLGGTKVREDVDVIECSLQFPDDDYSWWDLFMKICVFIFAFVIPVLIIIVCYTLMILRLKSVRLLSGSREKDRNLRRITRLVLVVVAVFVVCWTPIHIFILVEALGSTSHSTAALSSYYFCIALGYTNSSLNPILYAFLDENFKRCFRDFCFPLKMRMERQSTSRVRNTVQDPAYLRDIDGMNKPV

[2] = biological target: Mu-type opioid receptor (Rattus norvegicus) (UniProt P33535); assay: Agonist activity at rat mu-opioid receptor expressed in C6 cell membrane assessed as [35S]GTPgammaS binding for 1 hr by liquid scintillation counting analysis relative to 10 uM DAMGO; format: functional, cell membranes
Mu-type opioid receptor (Rattus norvegicus), sequence (P33535 whole entry): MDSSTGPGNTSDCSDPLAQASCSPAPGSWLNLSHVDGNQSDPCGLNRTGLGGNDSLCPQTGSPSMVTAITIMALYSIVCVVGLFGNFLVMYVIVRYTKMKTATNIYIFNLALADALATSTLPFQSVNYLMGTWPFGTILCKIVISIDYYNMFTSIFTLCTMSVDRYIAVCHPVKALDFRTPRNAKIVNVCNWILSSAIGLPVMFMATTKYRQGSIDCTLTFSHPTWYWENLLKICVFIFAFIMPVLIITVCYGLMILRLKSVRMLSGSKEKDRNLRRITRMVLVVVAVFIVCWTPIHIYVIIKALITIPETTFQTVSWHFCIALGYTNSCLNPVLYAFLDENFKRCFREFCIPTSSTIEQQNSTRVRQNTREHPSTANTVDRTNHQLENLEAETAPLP

Rattus norvegicus = species on record: Rattus norvegicus; assay: Selectivity ratio, ratio of Ki for rat delta-opioid receptor to Ki for rat mu-opioid receptor
Summary of the method: (§1)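 Competition for 0.2 nM [3H]diprenorphine in membranes (20 µg protein) from C6 cells with rat MOR or DOR, or CHO cells with human KOR. 50 mM Tris-HCl pH 7.4, 1 h at room temperature, then GF/C filtration, five buffer washes, scintillation counting. Nonspecific binding set with 10 µM naloxone. Ki from logistic fit. Mean ± S.E.M., ≥3 assays in duplicate. DOR/MOR ratio taken from the Ki values.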

[3] = biological target: T2, Delta-type opioid receptor (Rattus norvegicus, UniProt P33533); assay: Agonist activity at rat delta-opioid receptor expressed in C6 cell membrane assessed as [35S]GTPgammaS binding for 1 hr by liquid scintillation counting analysis; format: functional, cell membranes; details: for EC50: c6; for pEC50: read-out: EC50
T2 sequence (P33533 whole entry): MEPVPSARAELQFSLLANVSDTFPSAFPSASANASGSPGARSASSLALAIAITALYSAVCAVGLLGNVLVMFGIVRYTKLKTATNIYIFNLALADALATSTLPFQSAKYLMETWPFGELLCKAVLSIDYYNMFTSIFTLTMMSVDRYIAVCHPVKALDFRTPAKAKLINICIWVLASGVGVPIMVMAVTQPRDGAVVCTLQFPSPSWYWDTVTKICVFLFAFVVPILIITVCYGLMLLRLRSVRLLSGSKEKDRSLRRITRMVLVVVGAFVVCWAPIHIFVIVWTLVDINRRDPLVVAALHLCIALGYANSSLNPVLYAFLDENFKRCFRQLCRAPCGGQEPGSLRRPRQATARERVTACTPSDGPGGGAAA

[4] = biological target: Delta-type opioid receptor (Rattus norvegicus) (UniProt P33533); assay: Agonist activity at rat delta-opioid receptor expressed in C6 cell membrane assessed as [35S]GTPgammaS binding for 1 hr by liquid scintillation counting analysis relative to 10 uM DPDPE; format: functional, cell membranes
Delta-type opioid receptor (Rattus norvegicus), sequence (P33533 whole entry): as above

Mu-type opioid receptor [5] = biological target: T3, Mu-type opioid receptor (Rattus norvegicus, UniProt P33535); assay: Displacement of [3H]diprenorphine from rat mu-opioid receptor expressed in C6 cell membrane for 1 hr by liquid scintillation counting analysis; format: cell membranes
T3 sequence (P33535 whole entry): as the sequence (P33535 whole entry) above

[6] = biological target: T2, Delta-type opioid receptor; assay: Displacement of [3H]diprenorphine from rat delta-opioid receptor expressed in C6 cell membrane for 1 hr by liquid scintillation counting analysis; format: cell membranes
[7] = biological target: T1, Kappa-type opioid receptor; assay: Displacement of [3H]diprenorphine from human kappa-opioid receptor expressed in CHO cell membrane for 1 hr by liquid scintillation counting analysis; format: cell membranes; summary of the method: as §1
[8] = biological target: T1, Kappa-type opioid receptor; assay: Agonist activity at human kappa-opioid receptor expressed in CHO cell membrane assessed as [35S]GTPgammaS binding for 1 hr by liquid scintillation counting analysis relative to 10 uM U69593; format: functional, cell membranes
Plasma = assay: Stability in C57BL/6 mouse plasma after 30 mins; format: ADME, cell-free; details: 0.5 h
Mu-type opioid receptor [9] = biological target: T3, Mu-type opioid receptor; assay: Agonist activity at rat mu-opioid receptor expressed in C6 cell membrane assessed as [35S]GTPgammaS binding for 1 hr by liquid scintillation counting analysis; format: functional, cell membranes; details: for pEC50: read-out: EC50
Mus musculus [10] = assay: Antinociceptive activity in C57BL/6 mouse assessed as tail withdrawal latency upto 10 mg/kg, ip measured after 30 mins by warm water tail withdrawal assay; format: functional, organism-based
Mus musculus [11] = assay: Antinociceptive activity in C57BL/6 mouse assessed as tail withdrawal latency time at 10 mg/kg, ip measured after 30 mins by warm water tail withdrawal assay; format: functional
Mus musculus [12] = assay: Antinociceptive activity in C57BL/6 mouse assessed as time duration of action at 10 mg/kg, ip measured after 30 mins by warm water tail withdrawal assay; format: functional
Summary of the method: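 Male C57BL/6 mice given a single 10 mg/kg ip dose. Tail withdrawal from 50 °C water, 20 s cutoff, measured at varying times after dosing to follow duration of action. n=6.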

Mus musculus [13] = assay: Antinociceptive activity in ip dosed C57BL/6 mouse assessed as tail withdrawal latency measured 30 mins after drug challenge by warm water tail withdrawal assay; format: functional; details: for ED50: C57BL/6, Tail, 0.5 h
Mus musculus [14] = assay: Antinociceptive activity in ip dosed C57BL/6 mouse assessed as tail withdrawal latency pretreated with 1 mg/kg naltrexone for 30 mins measured 30 mins after drug challenge by warm water tail withdrawal assay; format: functional; details: C57BL/6, Tail
Summary of the method: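 Male C57BL/6 mice pretreated ip with 1 mg/kg naltrexone or saline 30 min before cumulative ip dosing to 3.2, 10 and 32 mg/kg. Tail withdrawal latency from 50 °C water, 20 s cutoff, read 30 min after each dose. ED50 from the dose-response.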

| SMILES | EC50 [1] | Activity [2] | Ratio Ki (Rattus norvegicus) | EC50 [3] | Activity [4] | pKi (Mu-type opioid receptor [5]) | pKi [6] | pKi [7] | Activity [8] | Stability (Plasma) | pEC50 (Mu-type opioid receptor [9]) | Activity (Mus musculus [10]) | Time (Mus musculus [11]) | Time (Mus musculus [12]) | pEC50 [1] | pEC50 [3] | ED50 (Mus musculus [13]) | Activity (Mus musculus [13]) | ED50 (Mus musculus [14]) | EC50 (Mu-type opioid receptor [9]; c6) |
| --- | --- | --- | --- | --- | --- | --- | --- | --- | --- | --- | --- | --- | --- | --- | --- | --- | --- | --- | --- | --- |
| CC(=O)N1CC[C@@H](NC(=O)[C@@H](N)Cc2c(C)cc(O)cc2C)c2cc(Cc3cccc4ccccc34)ccc21 | Not Active | 70% | 22 | Not Active | inactive | 10.22 | 8.89 | 8.37 | inactive | Stable | 9.32 | inactive |  |  |  |  |  |  |  |  |
| Cc1cc(O)cc(C)c1C[C@H](N)C(=O)N[C@@H]1CCNc2ccc(Cc3cccc4ccccc34)cc21 |  | 93% |  |  | 15% |  |  |  |  |  |  |  |  |  |  |  |  |  |  |  |
| Cc1cc(O)cc(C)c1C[C@H](N)C(=O)N[C@@H]1CCNc2ccc(CC3Cc4ccccc4C3)cc21 | Not Active | 86% | 26 |  | inactive |  |  |  | 38% |  |  | inactive |  |  |  |  |  |  |  |  |
| CC(=O)N1CC[C@@H](NC(=O)[C@@H](N)Cc2c(C)cc(O)cc2C)c2cc(CC3CCc4ccccc43)ccc21 (mixture of isomers) |  | 39% |  | Not Active |  | 10.52 | 9.08 | 7.82 | 26% |  | 7.82 |  |  |  |  |  |  |  |  |  |
| Cc1cc(O)cc(C)c1C[C@H](N)C(=O)N[C@@H]1CCNc2ccc(Cc3ccc4ccccc4c3)cc21 |  | 96% |  |  | inactive |  |  |  | inactive |  |  |  | 10 s |  |  |  |  |  |  |  |
| Cc1cc(O)cc(C)c1C[C@H](N)C(=O)N[C@@H]1CCNc2ccc(Cc3ccccc3)cc21 |  |  |  |  |  |  |  |  |  |  |  |  |  | >1 h |  |  |  |  |  |  |
| CC(=O)N1CC[C@@H](NC(=O)[C@@H](N)Cc2c(C)cc(O)cc2C)c2cc(CC3Cc4ccccc4C3)ccc21 |  | 84% | 9 | Not Active | inactive | 10.30 | 9.36 | 7.92 | 60% |  | 9.25 |  | 11 s |  | 6.21 |  |  |  |  |  |
| Cc1cc(O)cc(C)c1C[C@H](N)C(=O)N[C@@H]1CCCc2ccc(Cc3ccc4ccccc4c3)cc21 | Not Active | 72% |  | Not Active |  | 10.22 | 7.92 | 7.04 |  |  | 8.36 | inactive |  |  |  |  |  |  |  |  |
| Cc1cc(O)cc(C)c1C[C@H](N)C(=O)N[C@@H]1CCCc2ccc(Cc3cccc4ccccc34)cc21 | Not Active | 58% | 13 | Not Active | inactive | 9.41 | 8.30 | 7.20 | inactive |  | 7.85 | inactive |  |  |  |  |  |  |  |  |
| Cc1cc(O)cc(C)c1C[C@H](N)C(=O)N[C@@H]1CCCc2ccc(Cc3ccccc3)cc21 | Not Active | 64% |  | Not Active |  | 10.35 | 8.40 | 7.72 |  |  | 8.54 |  | 14 s |  |  |  |  |  |  |  |
| CC(=O)N1CC[C@@H](NC(=O)[C@@H](N)Cc2c(C)cc(O)cc2C)c2cc(Cc3ccccc3)ccc21 |  | 76% | 14 |  | 26% | 9.89 | 8.74 | 7.06 | 29% |  | 8.22 | inactive |  |  | < 5.89 | 7.17 |  |  |  |  |
| CN1CC[C@]23c4c5ccc(O)c4O[C@H]2[C@@H](O)C=C[C@H]3[C@H]1C5 [MORPHINE] |  |  |  |  |  |  |  |  |  |  |  |  |  |  |  |  | 4.73 mg/kg |  |  |  |
| Cc1cc(O)cc(C)c1C[C@H](N)C(=O)N[C@@H]1CCNc2ccc(CC3CCc4ccccc43)cc21 (mixture of isomers) |  | 16% |  | Not Active |  | 10.30 | 8.17 | 7.72 | 52% |  | 8.05 |  |  |  | 6.74 |  |  |  |  |  |
| CC(=O)N1CC[C@@H](NC(=O)[C@@H](N)Cc2c(C)cc(O)cc2C)c2cc(Cc3ccc4ccccc4c3)ccc21 | Not Active | 87% | 6 | Not Active | inactive | 10.40 | 9.64 | 7.32 | inactive | Stable | 9.03 |  |  | >3 h |  |  | 4.72 mg/kg | Dose-dependent effect | 15.1 mg/kg |  |
| CC(=O)N1CC[C@@H](NC(=O)[C@@H](N)Cc2c(C)cc(O)cc2C)c2cc(CC3CCCCC3)ccc21 |  | 70% | 11 |  | 26% | 10.52 | 9.49 | 8.08 | 33% |  | 9.21 | inactive |  |  | 6.62 | 7.85 |  |  |  |  |
| Cc1cc(O)cc(C)c1C[C@H](N)C(=O)N[C@@H]1CCCc2ccc(CC3CCCCC3)cc21 |  | inactive | 117 | Not Active | inactive |  | 7.85 | 7.70 | 25% |  |  |  |  |  | 6.46 |  |  |  |  | Not Active |
| Cc1cc(O)cc(C)c1C[C@H](N)C(=O)N[C@@H]1CCNc2ccc(CC3CCCCC3)cc21 |  | 57% | 79 | Not Active | inactive | 10.37 | 8.47 | 8.21 | 36% |  | 8.59 | inactive |  |  | 7.01 |  |  |  |  |  |
